Test results from ChEMBL document CHEMBL4513216, “Probing the Open Global Health Chemical Diversity Library for Multistage-Active Starting Points for Next-Generation Antimalarials” (ACS Infect Dis, 2020).

Assay: Toxicity liver stage against HepG2, at 10uM
Type: cell-based
Design: test concentration 10 uM, cell line HepG2-A16-CD81EGFP
Conditions: human, HepG2-A16-CD81EGFP cells; read-out: INHIBITION
Summary of the method: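 Uninfected HepG2-A16-CD81EGFP cells, 3 × 10^3 per well, 1536-well, plated on prespotted compound at 10 μM final, parasite-free screening media added to match infected plates; puromycin 10 μM positive, DMSO 0.5% negative; run in parallel with 48 h PbLuc assay at 37 °C, 5% CO2; viability by CellTiter-Glo luminescence, normalized to controls.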

| Structure (SMILES) | cytotoxicity at 10 µM [%] |
| --- | --- |
| CC(C)N1CCC(N2CCN(C3CCCCC3)CC2CCO)CC1 (stereo not given) | -9.63 |
| CCN1CCN(C(=O)c2ccn(C)c(=O)c2)CC1 | 8.66 |
| CS(=O)(=O)c1ccc(NCC2CCCO2)c(S(C)(=O)=O)c1 (stereo not given) | 3.72 |
| CSc1ccc(CNC(=O)Cc2c(C)n[nH]c2C)cc1 | 4.16 |
| CCOc1nn(CC)cc1-c1nnc(SCc2cccnc2)n1C | 5.97 |
| CC(C)NC(=O)N1CCN(C(=O)C(C)C)CC2(CC(=O)N(C)C2)C1 (stereo not given) | -0.704 |
| O=C(N1CCOCC1)[C@@]12CCO[C@@H]1CCN(CC1CCC1)C2 | 11.1 |
| CN(C)Cc1nnc2n1CCCN(C(=O)c1c[nH]cn1)C2 | 3.77 |
| O=c1ccc(-c2cccs2)nn1CN1CCc2ccccc2C1 | 14.3 |
| CC1CC(=O)c2cnc3nc(N4CCOCC4)[nH]c(=O)c3c2C1 (stereo not given) | 5.31 |
| O=C(COc1coc(CN2CCCCC2)cc1=O)Nc1ccccc1Cl | 3.72 |
| CCc1cnc(N2CC3(CCN(C(=O)c4ccoc4)C3)C2)nc1 | -8.37 |
| CCn1nccc1CNC(=O)C1CCC1 | -2.17 |
| COc1ccc(OC)c(Nc2nc3c(C)nn(C)c3c(=O)n2C)c1 | -2.73 |
| Cn1nc(C(=O)NC2CC(C)(C)NC(C)(C)C2)cc1NC(=O)C1CC1 | 0.754 |
| CCn1cc(NS(=O)(=O)c2ccc(F)cc2)c(C(=O)NCC(C)C)n1 | 6.6 |
| O=C(NCCc1cc(N2CCOCC2)nc(NC2CC2)n1)C1CC1 | -0.995 |
| Cn1cnc(S(=O)(=O)N2CCCC2c2cnccn2)c1 (stereo not given) | -28.4 |
| CC(=O)N[C@@H]1CN(C(=O)c2cnc3ccccc3c2)C[C@H]1O | -12.1 |
| Cc1c(C(=O)N2CC(Cc3nccc4ccn(C)c34)C2)cnn1C | -26.3 |
| Cc1noc(C)c1-c1cncc(CC2CCN(C(=O)c3cc[nH]n3)C2)n1 (stereo not given) | -17.4 |
| O=C(C1CCCC1)N1CCC(c2ccnc(Nc3cnccn3)n2)C1 (stereo not given) | -24.6 |

| Structure (SMILES) | cytotoxicity at 10 µM [%] |
| --- | --- |
| Cc1noc(C)c1-c1cc(CC2CCN(C(=O)c3cc[nH]n3)C2)ncn1 (stereo not given) | -13.4 |
| Cn1ccc(C(=O)N2CCOC(c3ccc(C(N)=O)cn3)C2)n1 (stereo not given) | -20 |
| Cn1nc(C2CN(C(=O)c3ccncc3)C2)c2nccnc21 | -8.8 |
| Cc1cc(-c2cnn(CCNC(=O)c3snnc3C)c2C2CC2)on1 | -7.16 |
| Cc1noc(C)c1-c1cncc(C2CCCN2Cc2cncnc2)n1 (stereo not given) | 5.25 |
| Cc1ccc(C)c(CC(=O)Nc2cccc(C(=O)N(C)C)n2)c1 | -6.56 |
| CC1CCCCN1C(=O)c1cn(-c2ccc(C(F)(F)F)cn2)nn1 (stereo not given) | -56.5 |
| CN(CCCc1ccccc1)C(=O)CCc1nc(-c2nnc[nH]2)no1 | -44.8 |
| O=S(=O)(CCCn1cncn1)Cc1ccccc1Cl | -5.91 |
| Cc1cccc(-c2ccc(C(=O)N3CCN(C4CC4)CC3)c(=O)[nH]2)c1 | 13.2 |
| CC(C(N)=O)N1CCN(c2ncc(Br)cn2)CC1 (stereo not given) | 3.23 |
| CC(C)(C)OC(=O)N[C@H]1CCN(c2cncc(Br)c2)C1 | -52.8 |
| CC(C)c1noc(C(C)N2CCC(c3nc4ccccc4o3)CC2)n1 (stereo not given) | 8.05 |
| CC(CNC(=O)CCc1ccccn1)c1ccsc1 (stereo not given) | -3.3 |
| CC(NC(=O)CCCN(C)C)c1cn(-c2ccccc2)nn1 (stereo not given) | -22.7 |
| CNC(=O)c1cccnc1NCc1ccc(Cn2cccn2)cc1 | 17.9 |
| Cc1ccsc1C(Cc1ccccc1)NC(=O)CNC(=O)C1CC1 (stereo not given) | 11.6 |
| COCCS(=O)(=O)Cc1csc(NC(C)=O)n1 | -2.93 |
| COc1ccc(C#N)cc1CSCCN1CCOCC1 | 6.14 |
| CCN(C(=O)C1CC1)C(c1cccnc1)c1ccc2c(c1)CCO2 (stereo not given) | 1.46 |
| Cc1csc(CCNC(=O)Nc2cc(C(F)(F)F)c[nH]c2=O)n1 | 8.13 |
| Cc1c(NCC(C)(C)C)cccc1C(=O)N(C)Cc1ncnn1C | 22.5 |

| Structure (SMILES) | cytotoxicity at 10 µM [%] |
| --- | --- |
| Cc1n[nH]c(C)c1C1CCCN1C(=O)NCC(=O)Nc1ccccc1 (stereo not given) | 4.23 |
| COc1cc(OC)cc(C2(O)CCN(Cc3nc(C)c(C)o3)CC2)c1 | -7.06 |
| Cc1cc(C)cc(C2(C(=O)NCC(C)CN3CCCC3=O)CC2)c1 (stereo not given) | 1.42 |
| N#Cc1c(N2CCN(CC3CCOC3)CC2)nc2ccccn12 (stereo not given) | 1.37 |
| Cc1cccc(OCCSCCn2nc3ccccn3c2=O)c1 | 6.47 |
| COc1c(CNC(C)C(=O)NC2CCCC2)c(C)nn1C (stereo not given) | -8.45 |
| CC(=O)N1CCCN(C(=O)NC(C)c2csc3ccccc23)CC1 (stereo not given) | -4.6 |
| Cc1noc(C)c1CNC(C(=O)N1CCOCC1)C(C)C (stereo not given) | 4.55 |
| O=C(c1cc(-n2cccn2)ccn1)N(CC(F)(F)F)C1CCCC1 | 5.49 |
| Cc1ccc2cccc(S(=O)(=O)N(C)C3CCCN(C)C3)c2n1 (stereo not given) | 1.5 |
| CSC(CNS(N)(=O)=O)c1cccc(Cl)c1 (stereo not given) | -14.3 |
| CC(NCc1cccc(S(=O)(=O)N(C)C)c1)c1cccnc1 (stereo not given) | 1.56 |
| CN(C(=O)C1CSCN1S(=O)(=O)c1ccc(F)cc1)C1CC1 (stereo not given) | 1.18 |
| O=C(c1ccco1)N1CCO[C@@H]2CNC[C@@H]21 | -108 |
| COCc1cncc2c1CCN(C(=O)c1ccoc1C)C2 | -81.1 |
| c1cnc(N2CCOCC3(CNCCO3)C2)nc1 (stereo not given) | -112 |
| CNC(=O)[C@@]12CCO[C@@H]1CCN(S(=O)(=O)c1ccc(C)cc1)C2 | -69.9 |
| CN1CCN(Cc2ccoc2)Cc2cccnc21 | 0.899 |
| CN(C)c1ncc2c(n1)N(C)CCN(CC1CC1)C2=O | -1.36 |
| CC[C@H](C)[C@H](N)C(=O)Nc1nc(-c2cnc(N(C)C)nc2)cs1 | -9.44 |
| Cc1ncc(-c2ccnc(N3CCN(C)CC3)n2)c(-c2cccnc2)n1 | 4.36 |
| CC(=O)N1CCN(Cc2ccc(C(F)(F)F)cc2F)CC(O)C1 (stereo not given) | -5.34 |

| Structure (SMILES) | cytotoxicity at 10 µM [%] |
| --- | --- |
| O=C(O)C1(Oc2ccc3ccccc3c2)CCN(c2ncccn2)CC1 | 1.46 |
| O=C(CC1CCC1)N1CCCC(CO)(CC2CC2)C1 (stereo not given) | 7.18 |
| O=C(CN1CCc2onc(-c3ccccc3F)c2C1)NC1CC1 | 14.6 |
| Cc1nc(CC(=O)N2CCN(CCOc3ccccc3)CC2)cs1 | -15.2 |
| Cc1ccnn1CC(=O)N(C)Cc1ccc(-n2cccn2)cc1 | 0.0616 |
| Cc1ccccc1OCC1CCCN(C(=O)CNC(=O)N(C)C)C1 (stereo not given) | -4.46 |
| O=C(c1cccnc1O)N1CCC2(CCCO2)CC1 | 7.28 |
| CC(c1ccccn1)N(C)Cc1cc2cc3c(cc2[nH]c1=O)OCO3 (stereo not given) | 11.7 |
| COc1ccccc1CCN1CCCC(CN(C)Cc2ccc(C)o2)C1 (stereo not given) | -0.813 |
| CN(Cc1cccc(-n2cccn2)c1)C(=O)c1cccc(N(C)C)c1 | -0.809 |
| O=C(c1ccc[nH]1)N1CCc2c(cccc2S(=O)(=O)N2CCOCC2)C1 | -15 |
| O=C(N[C@@H]1CCN(Cc2cc3ccccc3s2)C[C@H]1O)c1cccnc1 | -7.57 |
| COc1nc2ccccc2cc1CN1CCCC(CNC(C)=O)C1 (stereo not given) | 1.9 |
| Cn1ccc(C(=O)N2CCCN(CCCc3ccccc3)CC2)cc1=O | -0.942 |
| O=c1[nH]c(NCc2cccc(-c3ccccc3)c2)nc2c1CCNC2 | 3.3 |
| Cc1nonc1CN1CC[C@@](O)(C2CCC2)[C@H](C)C1 | 17.5 |
| CCc1nc(NC2CCN(CC(=O)NC3CC3)CC2)c2cnn(C)c2n1 | 4.99 |
| CCCNC(=O)CCC(=O)N1CCC(c2noc3cc(F)ccc23)CC1 | 2.45 |
| CC(C)Oc1cc(N2CCC(N3CCC(O)CC3)CC2)nc(N)n1 | -12.2 |
| COc1cc(CNc2cnn(CC(F)F)c2)ccc1O | 0.553 |
| CC1CN(C)CCN1CC(=O)NCCOc1cccc(F)c1 (stereo not given) | -11.7 |
| CN(C)c1cc(CNC(=O)Nc2ccc(C#N)cc2)ccn1 | -5.66 |

| Structure (SMILES) | cytotoxicity at 10 µM [%] |
| --- | --- |
| CCc1nc(C2CCCN2CCS(=O)(=O)c2ccccc2)no1 (stereo not given) | -8.1 |
| COc1c(C)cnc(CN(C)C(=O)c2cccnc2N(C)C)c1C | -12.3 |
| O=C(CCNC(=O)c1ccoc1)Nc1ccccc1F | -8.38 |
| COc1c(C)cnc(CN(C)C(=O)c2ccccn2)c1C | 0.22 |
| CN(Cc1ccc2c(c1)OCCO2)C(=O)Cn1cccnc1=O | 3.01 |
| Cn1cc(C(=O)N2CCCC(n3cccn3)C2)c2ccccc21 (stereo not given) | 5.2 |
| Cc1cnn(C2CCCN(C(=O)Cc3cn4ccccc4n3)C2)c1 (stereo not given) | -3.15 |
| CCc1nc(CN2CCCC(NCc3ncc(C(C)(C)C)o3)C2)no1 (stereo not given) | 1.97 |
| Cc1ccc(C)c(CSc2nnc(C(N)C(C)C)o2)c1 (stereo not given) | 9.24 |
| Cn1cc(CN2CCC(c3cc(COc4cccc(Cl)c4)[nH]n3)C2)cn1 (stereo not given) | -2.93 |
| O=S(=O)(N1CCCCC1)N1CCc2nc(C3CCNCC3)ncc2C1 | -4.15 |
| Cc1ccc(C(=O)N2CC[C@@H]3CN(C4CCOCC4)CCO[C@@H]3C2)o1 | -121 |
| CN1CC(=O)N(c2ccsc2)CC12CCN(C(=O)CC1CCCC1)C2 (stereo not given) | -77.3 |
| O=C(c1ccc[nH]1)N1CCc2onc(COc3cccnc3)c2C1 | -62.6 |
| Cc1cc(CN2CCC3(CC2)COC(COCC2CC2)C3)no1 (stereo not given) | -107 |
| CCOC(=O)[C@H]1CNC[C@H]1C(=O)OCC | 9.24 |
| CCOCCN1CCO[C@H]2[C@H](OCc3ccccn3)CC[C@@H]21 | -113 |
| O=C([C@H]1CN(Cc2nccs2)C[C@H]2OCC[C@@H]12)N1CCCCO1 | -111 |
| Cc1ccccc1CN1CCC2(COCc3cnc(N(C)C)nc32)C1 (stereo not given) | -8.22 |
| Cc1ccc(CNC(=O)c2ccc(S(=O)(=O)N3C[C@H]4C[C@@H]3CN4)cc2)o1 | -7.2 |
| CCS(=O)(=O)N1C[C@@H]2C[C@H](C(=O)N(C)C)[C@H](C1)O2 | 5.58 |
| O=C(c1ccccn1)N1C[C@H]2CC[C@@H](C1)N(C(=O)CCc1cccs1)C2 | -9 |
